Data set [1] concerns Trypanosoma brucei brucei. Briefly: Antiparasitic activity against bloodstream form of Trypanosoma brucei brucei B48 measured after 48 hrs by alamar blue assay. The note with it: B48, 48 h. It is filed as functional, organism-based.
The nature of data set [2]: Resistance factor, ratio of EC50 for bloodstream form of tbat1-/- deficient Trypanosoma brucei brucei to EC50 for wild-type bloodstream form of Trypanosoma brucei brucei. It is filed as functional.
Data set [3] can be described thus: Resistance factor, ratio of EC50 for bloodstream form of diminazene-resistant Trypanosoma congolense EMS MUT DimR to EC50 for wild-type bloodstream form of Trypanosoma congolense. It is filed as functional. The procedure, abridged: (§1)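 The ratio was taken from Alamar Blue EC50s for resistant and wild-type IL3000 bloodstream-form T. congolense. Cells at 2.5×10^5 per mL were grown at 34 °C in 5% CO2 in supplemented MEM with compound for 48 h, then with resazurin for 24 h.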

For data set [4], the system named is Trypanosoma congolense. Kind of data set: Antitrypanosomal activity against bloodstream form of Trypanosoma congolense IL3000 measured after 48 hrs by alamar blue assay. In kind it is functional, organism-based. The note with it: IL3000, 48 h. The procedure, abridged:
(§2)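 Bloodstream-form T. congolense IL3000 and derived diminazene-resistant lines were grown at 34 °C in humidified 5% CO2 in supplemented MEM with 20% goat serum. Cells at 2.5×10^5 per mL were seeded into serial compound dilutions and incubated 48 h. 0.49 mM resazurin solution was then added for a further 24 h.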

In data set [5] the test system is Trypanosoma brucei brucei. Briefly: Antiparasitic activity against bloodstream form of tbat1-/- deficient Trypanosoma brucei brucei measured after 48 hrs by alamar blue assay. It is filed as functional, organism-based.
A further data set concerns Staphylococcus aureus. Kind of data set: Antibacterial activity against Staphylococcus aureus ATCC 43300 measured after 18 hrs by two-fold serial dilution method. In kind it is functional.
Data set [6] is described as follows: Resistance factor, ratio of EC50 for bloodstream form of diminazene-resistant Trypanosoma congolense DimR to EC50 for bloodstream form of wild-type Trypanosoma congolense. It is filed as functional. The procedure, abridged: as §1
Data set [7] relates to Trypanosoma congolense. Briefly: Antitrypanosomal activity against bloodstream form of diminazene-resistant Trypanosoma congolense DimR measured after 48 hrs by alamar blue assay. It is filed as functional, organism-based. The procedure, abridged: as §2
(Resazurin is reduced to fluorescent resorufin, in cell work by metabolically active cells.)

The next data set deals with Trypanosoma vivax. Briefly: Antitrypanosomal activity against Trypanosoma vivax STIB 719 by [3H]-hypoxanthine incorporation assay. In kind it is functional, organism-based.
Data set [8] relates to Trypanosoma brucei brucei. Kind of data set: Antiparasitic activity against bloodstream form of Trypanosoma brucei brucei Lister 427 measured after 48 hrs by alamar blue assay. In kind it is functional.
Data set [9] can be described thus: Diffusion coefficient of compound in 50% v/v pH 5 sodium acetate buffer in DMSO-d6 at 1.5 mM by DOSY analysis. It is filed as physicochemical. The note with it: pH 5, 1500 µM.
A short description of data set [10]: Aggregation property of compound at 1.5 mM by 1H-NMR spectra analysis. The following applies: 1500 µM.
Data set [11] concerns Trypanosoma brucei brucei. Briefly: Antiparasitic activity against wild-type Trypanosoma brucei brucei measured after 48 hrs by alamar blue assay. It is filed as functional, organism-based.
Data set [12] in a line: Cytotoxicity against rat L6 cells assessed as reduction in cell viability measured after 69 hrs by alamar blue assay. It is filed as toxicity, cell-based.
A further data set has as its system Enterococcus faecalis. Briefly: Antibacterial activity against Enterococcus faecalis ATCC 51299 measured after 18 hrs by two-fold serial dilution method. It is filed as functional.
In data set [13] the test system is Trypanosoma congolense. Kind of data set: Antitrypanosomal activity against bloodstream form of Trypanosoma congolense measured after 48 hrs by alamar blue assay. In kind it is functional, organism-based. The procedure, abridged: as §2
For another data set, the system named is Leishmania donovani. Kind of data set: Antileishmanial activity against Leishmania donovani MHOM/ET/67:LV82 amastigotes infected in BMDM cell measured after 48 hrs by luciferase assay. It is filed as functional, organism-based. The note with it: MHOM/ET/67:LV82, BMDM. The procedure, abridged: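 Bone marrow-derived macrophages (0.5×10^5/well) were infected at a 20:1 […] ratio with luciferase-expressing L. donovani LV82. Free parasites were removed at 24 h post-infection, then doubling dilutions were added, starting at 25 or 20 μg mL⁻¹ from a 1 mg mL⁻¹ DMSO stock. At 72 h, luciferin (150 μg mL⁻¹) was added and bioluminescence suppression read against controls.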

Data set [14] in a line: Aggregation property of compound in 0.1 M pH 5 sodium acetate buffer at 1.5 mM by 1H-NMR spectra analysis. In kind it is physicochemical. The note with it: pH 5, 1500 µM.
Data set [15] in a line: Aggregation property of compound in 70% v/v 0.1 M pH 5 sodium acetate buffer in DMSO-d6 at 1.5 mM by 1H-NMR spectra analysis. The following applies: pH 5, 1500 µM. It is filed as physicochemical. The procedure, abridged:
(§3)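 Proton NMR series at a fixed 1.5 mM S-MGB. DMSO-d6 was stepped down by 5% from 80% to 25% by adding 0.1 M pH 5 sodium acetate buffer, giving twelve solvent compositions per compound.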

Data set [16] relates to Trypanosoma congolense. Briefly: Antitrypanosomal activity against bloodstream form of diminazene-resistant Trypanosoma congolense EMS MUT DimR measured after 48 hrs by alamar blue assay. In kind it is functional, organism-based. The procedure, abridged: as §2
Data set [17] is described as follows: Resistance factor, ratio of EC50 for bloodstream form of Trypanosoma brucei brucei B48 to EC50 for wild-type bloodstream form of Trypanosoma brucei brucei. It is filed as functional.
A further data set concerns DNA. Briefly: Binding affinity to DNA (unknown origin) assessed as change in melting temperature at 2:1 compound to DNA ratio by UV-visible spectrophotometry. It is filed as nucleic-acid assay. The procedure, abridged:
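Duplex oligomer at 6 × 10⁻⁶ M in 10 mM PBS (pH 7.4) with 50 mM NaCl was annealed (90 °C, then unaided cooling) and mixed at 2 S-MGB:1 helix; the reference had no ligand. Samples were heated 10–90 °C and cooled 80–10 °C at 0.5 °C min⁻¹, with A260 recorded. Tm came from a Boltzmann sigmoid fit; three repeats.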

The nature of data set [18]: Aggregation property of compound in 45% DMSO-d6:55% 0.1 M pH 5 sodium acetate buffer at 1.5 mM by 1H-NMR spectra analysis. It is filed as physicochemical. The note with it: pH 5, 1500 µM. The procedure, abridged:
as §3

Converted amounts (≈) assume the structure as drawn.

For orientation: EC50 means the concentration giving half of the maximal effect. The term MIC80 denotes an inhibitory concentration at the 80% level, which refers to growth in some studies and to a panel of isolates in others. A higher MIC80 goes with weaker potency. In general, ΔTm refers to the change in melting temperature against a reference sample. Turning to `Cn1cc(NC(=O)c2ccc(/C=C/c3cnc4ccccc4c3)cc2)cc1C(=O)NCCN1CCOCC1`, the EC50 in [1] turned out to be 600 nM; with Trypanosoma congolense [4] it was 870 nM; in [5], 550 nM; with Trypanosoma congolense [7] it was 3100 nM; in the data set on Trypanosoma vivax it was 760 nM; in data set [8], 3120 nM. Also, the EC50 in data set [11] worked out at 1200 nM; in the data set on Trypanosoma congolense [13], 3400 nM; in the data set with Leishmania donovani, 1600 nM; with Trypanosoma congolense [16], 3200 nM. Besides, the Ratio EC50 came to 0.5 in data set [2], 0.9 in data set [3], 0.9 in [6] and 0.5 in data set [17]. Also, the MIC80 in the data set with Staphylococcus aureus and with Enterococcus faecalis was over 50 µM throughout. In data set [9], the D is 1.75 10^-10 m²/s. Besides, the result in data set [10], in [14], in data set [15] and in data set [18] was Active. Further, the EC50 at 69 h in [12] was found to be 6700 nM. Also, the ΔTm in the data set with DNA worked out at 10 °C.
Regarding `CN[C@H](CC(C)C)C(=O)N[C@H]1C(=O)N[C@@H](CC(N)=O)C(=O)N[C@H]2C(=O)N[C@H]3C(=O)N[C@H](C(=O)N[C@H](C(=O)O)c4cc(O)cc(O)c4-c4cc3ccc4O)[C@H](O)c3ccc(c(Cl)c3)Oc3cc2cc(c3O[C@@H]2O[C@H](CO)[C@@H](O)[C@H](O)[C@H]2O[C@H]2C[C@](C)(N)[C@H](O)[C@H](C)O2)Oc2ccc(cc2Cl)[C@H]1O` [VANCOMYCIN], the MIC80 is 0.39 µM (≈ 0.565 µg/mL) in the data set with Staphylococcus aureus and 6.25 µM (≈ 9.06 µg/mL) in the data set on Enterococcus faecalis.
For the molecule `COc1cccc(/C=C/c2ccc(C(=O)Nc3cc(C(=O)Nc4cc(C(=O)NCCN5CCOCC5)n(C)c4)n(C)c3)cc2)c1`, the MIC80 was 6.25 µM (≈ 3.82 µg/mL) in the data set on Staphylococcus aureus and 25 µM (≈ 15.3 µg/mL) in the data set on Enterococcus faecalis. This molecule displayed an EC50 in [8] of 780 nM. In the data set on DNA, the ΔTm was 10 °C.
Consider `COc1cccc(/C=C/c2ccc(C(=O)Nc3cc(C(=O)NCCN4CCOCC4)n(C)c3)cc2)c1`, for which the MIC80 in the data set on Staphylococcus aureus and with Enterococcus faecalis was over 50 µM in each case. In addition, the EC50 in data set [8] is over 50000 nM. Besides, the thermal shift (ΔTm) with DNA worked out at 0 °C.
In the case of `CN1CCN(C(=O)c2cc(NC(=O)c3ccc(/C=C/c4cnc5ccccc5c4)cc3)cn2C)CC1`, the thermal shift (ΔTm) in the data set on DNA is 2 °C.
For the molecule `COc1ccc(/C=C/c2ccc(C(=O)Nc3cc(C(=O)N4CCN(C)CC4)n(C)c3)cn2)cc1`, the MIC80 with Staphylococcus aureus and in the data set with Enterococcus faecalis was over 50 µM throughout. In [8], this molecule returned an EC50 of over 50000 nM. Besides, in the data set with DNA, the ΔTm worked out at 0 °C.
On to `COc1cccc(/C=C/c2ccc(C(=O)Nc3cc(C(=O)NN(C)C)n(C)c3)cc2)c1`, for which the ΔTm with DNA was 0 °C.
In the case of `N=C(N)c1ccc(/N=N/Nc2ccc(C(=N)N)cc2)cc1` [DIMINAZENE], the EC50 came to 80 nM in data set [1]; 130 nM in the data set with Trypanosoma congolense [4]; 180 nM in [5]; 2100 nM with Trypanosoma congolense [7]; 170 nM in the data set on Trypanosoma vivax; 500 nM in data set [8]. Besides, the concentration giving a half-maximal response (EC50) in [11] was determined as 30 nM; in the data set on Trypanosoma congolense [13], 200 nM; with Trypanosoma congolense [16] it was 2300 nM. In addition, the Ratio EC50 in [2] came out at 5.9; in [3] it was 10.9; in data set [6] it was 9.5; in data set [17], 2.6.
For the molecule `COc1cccc(/C=C/c2ccc(C(=O)Nc3cc(C(=O)N4CCN(C)CC4)n(C)c3)cc2)c1`, the MIC80 in the data set on Staphylococcus aureus and in the data set with Enterococcus faecalis was over 50 µM in each case. Further, the 50% effective concentration (EC50) in [8] is over 50000 nM. The ΔTm in the data set on DNA was found to be 0 °C.
`COc1ccc(/C=C/c2ccc(C(=O)Nc3cc(C(=O)Nc4cc(C(=O)NCCN5CCOCC5)n(C)c4)n(C)c3)cn2)cc1`: the MIC80 against Staphylococcus aureus turned out to be 1.56 µM (≈ 0.954 µg/mL); in the data set with Enterococcus faecalis it was 3.12 µM (≈ 1.91 µg/mL). Besides, in [8], it took 1560 nM to reach a half-maximal effect (EC50). The ΔTm in the data set on DNA amounted to 12 °C.
As for `COc1ccc(/C=C/c2ccc(C(=O)Nc3cc(C(=O)NN(C)C)n(C)c3)cn2)cc1`, the MIC80 in the data set with Staphylococcus aureus and against Enterococcus faecalis was over 50 µM in each case. In data set [8], this molecule yielded an EC50 of over 50000 nM. In addition, the shift in melting temperature (ΔTm) in the data set on DNA worked out at 0 °C.
On to `Cn1cc(NC(=O)c2cc(NC(=O)c3ccc(/C=C/c4cnc5ccccc5c4)cc3)cn2C)cc1C(=O)NCCN1CCOCC1` [MGB-BP-3], for which the MIC80 worked out at 0.2 µM (≈ 0.126 µg/mL) against Staphylococcus aureus and 0.78 µM (≈ 0.493 µg/mL) in the data set with Enterococcus faecalis. The molecule further had an EC50 in data set [8] of under 190 nM. The D in data set [9] was 1.07 10^-10 m²/s. For the same molecule, the result in data set [10], in data set [14] and in data set [18] was Active. In addition, in the data set with DNA, the ΔTm came out at 20 °C.

The record behind these values is ChEMBL document CHEMBL5136964, “Truncated S-MGBs: towards a parasite-specific and low aggregation chemotype” (RSC Med Chem, 2021).
